hIAP inh – blocks human intestinal alkaline phosphatase; P09923; purified IAP, CDP-Star luminescence, 30 min; inhibition, % at 10 µM; 0.12% of 330,000 active;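 active = inhibition reaching a set limit with compound at 10 µM in the primary screen, cut at about 35% in these data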
Target sequence (P09923 whole entry, looked up): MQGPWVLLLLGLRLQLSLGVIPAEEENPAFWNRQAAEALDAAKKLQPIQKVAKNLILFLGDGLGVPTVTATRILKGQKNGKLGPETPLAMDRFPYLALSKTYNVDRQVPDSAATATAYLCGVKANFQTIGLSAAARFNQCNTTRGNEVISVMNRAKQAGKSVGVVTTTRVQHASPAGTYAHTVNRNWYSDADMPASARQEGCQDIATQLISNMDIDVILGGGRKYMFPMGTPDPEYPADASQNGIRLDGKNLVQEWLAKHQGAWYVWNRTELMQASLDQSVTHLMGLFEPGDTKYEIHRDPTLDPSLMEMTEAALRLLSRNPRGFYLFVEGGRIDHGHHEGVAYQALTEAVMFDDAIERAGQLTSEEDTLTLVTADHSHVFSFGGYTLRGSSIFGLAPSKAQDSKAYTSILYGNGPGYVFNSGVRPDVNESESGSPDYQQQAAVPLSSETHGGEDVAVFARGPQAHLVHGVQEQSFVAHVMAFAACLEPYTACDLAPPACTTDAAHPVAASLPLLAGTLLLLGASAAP
bIAP activator – increases bovine intestinal alkaline phosphatase activity; purified bovine IAP, CDP-star luminescence, 30 min; active compounds read high; fold of DMSO-control signal, blank-subtracted; activation factor at 20 µM; 0.17% of 200,000 active; AID 1016;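 active = activation factor of 2 or more at 20 µM, a signal rise over negative controls twice the positive control's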
hIAP act – increases human intestinal alkaline phosphatase activity | purified human IAP, CDP-Star luminescence, 30 min; active compounds read high; 1 = vehicle-only enzyme, 0 = enzyme-free background | activation factor at 10 µM | 0.16% of 330,000 active;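 active = activation factor of the enzyme at least 2-fold when tested at 20 µM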
bIAP inh – blocks bovine intestinal alkaline phosphatase activity; purified bovine IAP, CDP-star luminescence, 30 min; inhibition, % at 20 µM; 190,000 tested, under 10 active;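 active = over 50% inhibition of intestinal alkaline phosphatase at 20 µM in the single-dose screen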
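System: purified bovine intestinal alkaline phosphatase (IAP) enzyme; Input: IAP diluted 1/65,000,000 in the well; Measured by: CDP-star luminescence signal; Compound dosing: 20 µM single dose; Incubation: 30 min reaction at room temperature.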
mIAP inh – mouse IAP inhibition; purified mouse IAP, CDP-Star luminescence, 30 min; inhibition, % at 10 µM; 0.2% of 330,000 active; AID 2806;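 active = inhibition of at least 40% at 10 µM in the primary screen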
mIAP act – mouse IAP activation. muIAP, CDP-Star luminescence, 30 min; active compounds read high; 1 = vehicle-only enzyme signal, 0 = enzyme-free wells. activation factor at 10 µM. 0.24% of 330,000 active;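 active = activation factor of at least 2 at 20 µM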
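also added = chemiluminescent substrate CDP-Star | test system = mouse IAP enzyme | signal = chemiluminescence readout | compound = DMSO-dissolved test compounds | incubation = 30 min at room temperature | benchmarks = DMSO wells, no-enzyme wells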
hIAP act confirm – human IAP activation confirmation. 10% of 880 active. shares compounds with hIAP act. activation (%Activity, negative = activation), % at 8.3 µM. purified IAP, CDP-Star luminescence, 30 min; active compounds read low. AID 434926;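 active = at least twofold enzyme activation in any of six single-dose repeats, which the averaged readout prints as negative percent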
A number is an active result; i = inactive; nt = not tested or not shown. Only some compounds are listed: those with a hit (about 0.77% of all), similar ones and a draw of the others.

SMILES	hIAP inh	bIAP activator	hIAP act	bIAP inh	mIAP inh	mIAP act	hIAP act confirm
Cc1ccc(S(=O)(=O)N2CCC[C@H]2C(=O)Nc2ccc(F)cc2C)cc1	i	nt	i	nt	i	i	nt
CCC1CCCCN1C1Sc2ccc(C(=O)OC)cc2NC1=O (stereo not drawn)	i	i	2	i	i	i	-69
Cc1c(Cl)cccc1NC(=O)c1cc(-c2ccccc2O)n[nH]1	i	i	2.01	i	i	i	i
COc1ccc(C2=NN(C3=NN=C(N)Cc4ncnn43)C(O)(C(F)(F)F)C2)cc1 (stereo not drawn)	i	i	2.6	i	i	i	i
O=C(Nc1cccc(Cl)c1)N1CCCCCC1	38.1	nt	i	nt	i	i	i
Cc1cccc(OCC(=O)NNC(=O)c2ccc3nc[nH]c3c2)c1	i	nt	2.36	nt	i	i	-117.3
C[C@@H](NC(=O)[C@@H]1Cc2ccccc2CN1)C(=O)NCc1ccco1	i	nt	i	nt	i	i	nt
N#Cc1ccc(OCC(=O)NNC(=S)NC(=O)C2CC2)cc1	i	nt	2.21	nt	i	i	i
Nc1oc2ccccc2c(=O)c1C=O	72.7	i	i	i	i	i	i
O=C(NNc1ccc([N+](=O)[O-])cc1[N+](=O)[O-])c1ccco1	36.0	nt	i	nt	i	i	i
CCOc1ccc(-c2n[nH]c(C)c2Oc2ccccc2OC)c(O)c1	i	i	i	i	i	i	nt
CCC1CCCCN1C(=O)COc1ccc(S(=O)(=O)N2CCOCC2)cc1Cl (stereo not drawn)	i	nt	i	nt	i	i	nt
Cc1cc(C)n(-c2nc(NCCN(C)C)c3c4c(sc3n2)COC(C)(C)C4)n1	i	nt	i	nt	i	i	nt
Cc1occc1C(=O)NNC(=S)Nc1cccc([N+](=O)[O-])c1	i	i	2.1	i	i	i	i
COc1cc(C(=O)NCC(=O)N/N=C/c2ccc(-c3ccc([N+](=O)[O-])cc3)o2)cc(OC)c1OC	36.1	nt	i	nt	i	i	i
Cc1ccc(O)c(N/C=C/C(=O)c2ccc(F)cc2)c1	i	nt	2.8	nt	i	i	-120
Cc1cc(OCC(=O)N2CCN(c3ccccc3)CC2)c2c(C)cc(=O)oc2c1	38.6	nt	i	nt	i	i	i
CCCCNCCCCOc1ccccc1	i	i	2.1	i	i	i	i
C=CC[C@@H](CC(=O)N[C@H](CO)Cc1ccccc1)C(=O)N[C@H](COC(=O)[C@@H](CC=C)Cc1ccc(F)cc1)Cc1ccccc1	i	nt	i	nt	i	i	nt
CC(C)CNC1=C(C(=S)Nc2ccccc2)C(=O)CC(C)(C)C1	i	i	i	i	i	i	nt
O=C(N/N=C/c1ccccc1O)C(=O)Nc1ccccn1	i	i	2	i	i	i	i
CC(C)(C)NC(=O)C(=O)NNC(=O)COc1ccccc1	i	i	2.07	i	i	i	i
COc1cccc(NC(=O)CN2CCc3ccccc3C2)c1	i	nt	i	nt	i	i	nt
CN(CCCC(=O)O)c1ccc(N=Nc2ccc([N+](=O)[O-])cc2)cc1	47.3	nt	i	nt	i	i	i
COc1ccc(O)c(/C=N/NC(=O)c2cccc(N3CCCC3=O)c2)c1	i	nt	2.05	nt	i	i	i
SMILES	hIAP inh	bIAP activator	hIAP act	bIAP inh	mIAP inh	mIAP act	hIAP act confirm
Cc1cc(C)cc(OCC(=O)NNC(=O)c2cc(C)[nH]n2)c1	i	i	2.07	i	i	i	-94.6
COc1ccc(Cl)cc1N1C(=N)SCC1=O	i	i	i	i	i	i	nt
CCCCCc1c(C)nc(Nc2nc(C)c3cc(OC)ccc3n2)[nH]c1=O	i	i	2.11	i	i	i	i
Nc1ccccc1-c1nnc(-c2ccc(-c3ccccc3)cc2)o1	i	i	2	i	i	i	i
COc1ccc(C(=O)OCc2c(-c3ccccc3)ncc3ccccc23)cc1	i	nt	i	nt	i	i	nt
c1ccc(-n2ncc3c2ncn2nc(-c4ccco4)nc32)cc1	52	i	i	i	i	i	i
O=C(c1ccco1)N(Cc1ccc(Cl)cc1)Cc1ccco1	38.0	nt	i	nt	i	i	i
O=C(Cn1c(COc2ccccc2)nc2ccccc21)Nc1cccc(Cl)c1	i	i	i	i	i	i	nt
CCOc1ccc(OCCC(=O)NNC(=O)c2ccncc2)cc1	i	nt	i	nt	i	i	nt
Oc1ccc(-c2csc(-c3cccnc3)n2)cc1O	40.9	nt	i	nt	i	i	i
Cc1ccc(CN(C)C(=O)C2CCC(=O)N(CCc3ccccc3)C2)o1 (stereo not drawn)	i	nt	i	nt	i	i	nt
Cc1onc(-c2c(F)cccc2Cl)c1C(=O)N1CCN(c2ncc(Br)cn2)CC1	i	nt	i	nt	i	i	nt
CCC(CC)C(=O)c1c[nH]c(C(=O)NCc2ccccc2OC)c1	i	nt	i	nt	i	i	nt
CCN(CC)S(=O)(=O)c1ccc(N2CCN(C)CC2)c(NC(=O)CSCC(=O)Nc2cccc(C)c2)c1	i	nt	i	nt	i	i	nt
Cc1cc(C)c2nc(SCC(=O)NNC(=O)c3ccco3)c(C)cc2c1	i	i	2.03	i	i	i	-58.7
Cc1ccc(S(=O)(=O)NCC(=O)NNC(=O)c2ccccc2Cl)cc1C	i	nt	2.21	nt	i	i	i
C/C(=N\N(Cc1ccccc1)c1ccccc1)c1ccncc1	39	i	i	i	i	i	i
COc1ccc(OC)c(NC(=O)CCn2ccnc2)c1	i	nt	i	nt	i	i	nt
CC(CCc1ccccc1)NC(=O)C(=O)N1CCOCC1 (stereo not drawn)	i	i	i	i	i	i	nt
O=C(NCc1cccnc1)Nc1cccc(C(F)(F)F)c1	i	nt	i	nt	i	i	nt
S=c1[nH]nc(-c2cc(-c3ccccc3)n[nH]2)n1/N=C/c1c(Cl)cccc1Cl	i	nt	i	nt	i	i	nt
O=C(N/N=C/c1ccc(O)c(O)c1)c1cc(-c2ccccc2)nc2ccccc12	78	nt	i	nt	i	i	i
COC(=O)c1cccc(NC(=S)NCCC2=CCCCC2)c1	i	i	i	i	i	i	nt
COc1cc(/C=C2\CCC/C(=C\c3ccc(O)c(OC)c3)C2=O)ccc1O	i	nt	i	nt	i	i	nt
O=C1/C(=C/c2ccc(O)cc2)SC(=S)N1CC1CCCO1 (stereo not drawn)	38.0	nt	i	nt	i	i	i
SMILES	hIAP inh	bIAP activator	hIAP act	bIAP inh	mIAP inh	mIAP act	hIAP act confirm
O=C(NCC1CCCO1)c1ccc(Br)s1 (stereo not drawn)	40	nt	i	nt	i	i	i
COc1ccc(N=c2scc(-c3ccc(S(=O)(=O)N4CCOCC4)cc3)n2CCCO)cc1	nt	i	nt	i	nt	nt	nt
CC1CCCC(NC(=O)c2ccc3snnc3c2)C1C (stereo not drawn)	i	nt	i	nt	i	i	nt
COc1ccc(CCNC(=O)c2cc(-c3cc(Cl)ccc3O)n[nH]2)cc1OC	i	nt	2.3	nt	i	i	i
C#CCOCCOCCOCCNc1nc(N2CCN(C(=O)[C@H]([C@@H](C)CC)n3cc([C@@H](N)Cc4ccc(O)cc4)nn3)CC2)nc(N2CCN(C(=O)[C@H](Cc3cc4ccccc4[nH]3)n3cc([C@@H](N)C(C)CC)nn3)CC2)n1 (stereo partly drawn)	i	i	i	i	i	i	nt
COc1cccc(/C=C/C(=O)N(C)CC(=O)Nc2ccc(Cl)c(C(F)(F)F)c2)c1	i	nt	i	nt	i	i	nt
COc1ccc(C)cc1S(=O)(=O)n1nc(C)cc1C	i	i	i	i	i	i	nt
O=S(=O)(Nc1ccc2c(c1)OCCO2)c1ccc(Br)s1	i	i	2.1	i	i	i	i

Screening results deposited in PubChem BioAssay by Sanford-Burnham Center for Chemical Genomics.
